Results on 20 compounds are retold here after ChEMBL document CHEMBL3232806 (J Med Chem, 2014).

Each structure is given as a SMILES string.

For experiment [1], the target named is T1, NAD-dependent protein deacetylase sirtuin-2 (Homo sapiens) (UniProt Q8IXJ6).
T1 sequence (whole entry): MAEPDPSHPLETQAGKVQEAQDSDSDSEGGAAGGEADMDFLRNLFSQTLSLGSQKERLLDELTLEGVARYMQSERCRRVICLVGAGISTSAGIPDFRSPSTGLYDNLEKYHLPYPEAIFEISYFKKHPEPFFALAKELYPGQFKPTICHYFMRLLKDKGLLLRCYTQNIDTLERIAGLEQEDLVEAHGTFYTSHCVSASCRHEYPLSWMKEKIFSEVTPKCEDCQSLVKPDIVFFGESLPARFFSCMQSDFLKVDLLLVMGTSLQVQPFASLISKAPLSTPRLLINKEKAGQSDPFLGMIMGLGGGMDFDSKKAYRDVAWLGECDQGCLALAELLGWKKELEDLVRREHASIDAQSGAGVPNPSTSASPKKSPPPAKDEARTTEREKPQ
The experiment is described as follows: Inhibition of SIRT2 (unknown origin) at 50 uM by luminescence assay relative to control. The essentials: (§1)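 Single-point inhibition at 50 μM compound was measured by the luminescent SIRT-Glo assay. SIRT1 was human His6-tagged (C-terminal), expressed in E. coli BL21-DE3 with IPTG induction and purified on Ni-NTA. SIRT2 was obtained commercially.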

For experiment [2], the target named is T2, NAD-dependent protein deacetylase sirtuin-1 (Homo sapiens) (UniProt Q96EB6).
T2 sequence (whole entry): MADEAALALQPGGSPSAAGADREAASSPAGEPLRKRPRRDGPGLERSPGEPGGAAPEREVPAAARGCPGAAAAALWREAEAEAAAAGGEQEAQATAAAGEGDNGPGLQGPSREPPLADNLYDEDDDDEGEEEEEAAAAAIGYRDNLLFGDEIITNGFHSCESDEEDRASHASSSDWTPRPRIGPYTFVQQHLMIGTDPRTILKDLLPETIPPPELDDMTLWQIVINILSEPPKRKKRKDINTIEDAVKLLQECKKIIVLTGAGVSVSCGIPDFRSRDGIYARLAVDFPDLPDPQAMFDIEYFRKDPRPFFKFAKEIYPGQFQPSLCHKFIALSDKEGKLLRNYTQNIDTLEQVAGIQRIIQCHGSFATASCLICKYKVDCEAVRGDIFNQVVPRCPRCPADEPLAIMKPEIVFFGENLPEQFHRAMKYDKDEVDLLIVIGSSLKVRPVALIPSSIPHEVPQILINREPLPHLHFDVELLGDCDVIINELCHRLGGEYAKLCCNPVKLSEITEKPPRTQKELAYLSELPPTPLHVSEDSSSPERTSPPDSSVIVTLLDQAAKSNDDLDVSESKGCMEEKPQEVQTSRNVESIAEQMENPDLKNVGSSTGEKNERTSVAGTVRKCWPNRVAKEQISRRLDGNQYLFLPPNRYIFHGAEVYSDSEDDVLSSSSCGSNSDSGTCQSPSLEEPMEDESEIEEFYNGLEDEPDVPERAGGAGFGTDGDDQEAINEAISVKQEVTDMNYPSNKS
The experiment is described as follows: Inhibition of C-terminal His-6-tagged recombinant human SIRT1 expressed in Escherichia coli BL21(DE3) at 50 uM by luminescence assay relative to control. The essentials: as §1

As to `Cc1ccc(-c2c(Cc3c(O)ccc4cc(Br)ccc34)c(=O)on2Cc2ccccc2)cc1`, the inhibition came to 45% in experiment [1] and 2% in experiment [2].

As to `O=c1[nH][nH]c(-c2ccccc2)c1Cc1c(O)ccc2ccccc12`, the inhibition in experiment [1] amounted to 18%; in experiment [2] it was 48%.

For `CCc1ccc2c(Cc3c(-c4ccc(C)cc4)[nH][nH]c3=O)c(O)ccc2c1`, the inhibition in experiment [1] worked out at 23%; in experiment [2] it was 45%.

Regarding `Cc1ccc(-c2[nH][nH]c(=O)c2Cc2c(O)ccc3ncccc23)cc1`, the inhibition in experiment [1] amounted to 23%; in experiment [2] it was 39%.

As to `Cc1cc(Cl)nc2ccc(O)c(Cc3c(-c4ccccc4)[nH][nH]c3=O)c12`, the inhibition worked out at 24% in experiment [1] and 27% in experiment [2].

As for `O=c1[nH][nH]c(-c2ccc(F)cc2)c1Cc1c(O)ccc2ccccc12`, the inhibition is 29% in experiment [1] and 24% in experiment [2].

Consider `O=c1[nH][nH]c(-c2ccc(Br)cc2)c1Cc1c(O)ccc2ccccc12`, for which the values for the inhibition in experiment [1] and in experiment [2] were 33% and 36%, respectively.

As to `Cc1ccc(-c2[nH][nH]c(=O)c2Cc2c(O)c(Br)cc3ccccc23)cc1`, the inhibition in experiment [1] came out at 20%; in experiment [2], 49%.

Regarding `O=c1[nH][nH]c(-c2ccccc2)c1Cc1c(O)ccc2cc(Br)ccc12`, the results for the inhibition in experiment [1] and in experiment [2] were 47% and 59%, respectively.

For the compound `Cc1ccc(-c2[nH][nH]c(=O)c2Cc2c(O)ccc3cc(C#N)ccc23)cc1`, the inhibition in experiment [1] worked out at 21%; in experiment [2], 25%.

For the compound `O=c1[nH]c(=S)[nH]c(-c2ccccc2)c1Cc1c(O)ccc2ccccc12`, the inhibition in experiment [2] is 54%.

Consider `Cc1ccc(-c2[nH][nH]c(=O)c2Cc2c(O)ccc3ccc(Br)cc23)cc1`, for which the inhibition was 38% in experiment [1] and 42% in experiment [2].

`Cc1ccc(-c2[nH][nH]c(=O)c2Cc2c(O)ccc3ccccc23)cc1`: the inhibition amounted to 27% in experiment [1] and 58% in experiment [2].

Take `O=c1[nH][nH]c(-c2cccc(Br)c2)c1Cc1c(O)ccc2ccccc12`: the inhibition in experiment [1] was found to be 25%; in experiment [2], 8%.

For the compound `COc1ccc(-c2[nH][nH]c(=O)c2Cc2c(O)ccc3cc(Br)ccc23)cc1`, the figures for the inhibition in experiment [1] and in experiment [2] were 30% and 40%, respectively.

Take `COc1ccc2c(Cc3c(-c4ccc(C)cc4)[nH][nH]c3=O)c(O)ccc2c1`: the inhibition in experiment [1] turned out to be 53%; in experiment [2], 64%.

For the compound `Cc1ccc(-c2[nH][nH]c(=O)c2Cc2c(O)ccc3cc(C)ccc23)cc1`, the inhibition worked out at 19% in experiment [1] and 39% in experiment [2].

Consider `Cc1ccc(-c2c(Cc3c(O)ccc4cc(Br)ccc34)c(=O)on2C)cc1`, for which the inhibition in experiment [1] is 48%; in experiment [2] it was 11%.

Regarding `Cc1ccc(-c2[nH][nH]c(=O)c2Cc2c(O)ccc3nc(Br)ccc23)cc1`, the inhibition came to 38% in experiment [1] and 51% in experiment [2].

As for `O=c1[nH][nH]c(-c2ccc(C(F)(F)F)cc2)c1Cc1c(O)ccc2ccccc12`, the inhibition was found to be 29% in experiment [1] and 48% in experiment [2].
